Measured values taken from PMC6130848 (Circulation. Cardiovascular imaging, 2018).
Residues, ends and D or L forms follow the SMILES beside them. No end group written: not given here. *: point of attachment. DOTA = O=C(O)CN1CCN(CC(=O)O)CCN(CC(=O)*)CCN(CC(=O)O)CC1

Key:
tropoelastin = target: T1, tropoelastin (Homo sapiens, UniProt P15502); format: binding
T1 sequence (P15502 27-786): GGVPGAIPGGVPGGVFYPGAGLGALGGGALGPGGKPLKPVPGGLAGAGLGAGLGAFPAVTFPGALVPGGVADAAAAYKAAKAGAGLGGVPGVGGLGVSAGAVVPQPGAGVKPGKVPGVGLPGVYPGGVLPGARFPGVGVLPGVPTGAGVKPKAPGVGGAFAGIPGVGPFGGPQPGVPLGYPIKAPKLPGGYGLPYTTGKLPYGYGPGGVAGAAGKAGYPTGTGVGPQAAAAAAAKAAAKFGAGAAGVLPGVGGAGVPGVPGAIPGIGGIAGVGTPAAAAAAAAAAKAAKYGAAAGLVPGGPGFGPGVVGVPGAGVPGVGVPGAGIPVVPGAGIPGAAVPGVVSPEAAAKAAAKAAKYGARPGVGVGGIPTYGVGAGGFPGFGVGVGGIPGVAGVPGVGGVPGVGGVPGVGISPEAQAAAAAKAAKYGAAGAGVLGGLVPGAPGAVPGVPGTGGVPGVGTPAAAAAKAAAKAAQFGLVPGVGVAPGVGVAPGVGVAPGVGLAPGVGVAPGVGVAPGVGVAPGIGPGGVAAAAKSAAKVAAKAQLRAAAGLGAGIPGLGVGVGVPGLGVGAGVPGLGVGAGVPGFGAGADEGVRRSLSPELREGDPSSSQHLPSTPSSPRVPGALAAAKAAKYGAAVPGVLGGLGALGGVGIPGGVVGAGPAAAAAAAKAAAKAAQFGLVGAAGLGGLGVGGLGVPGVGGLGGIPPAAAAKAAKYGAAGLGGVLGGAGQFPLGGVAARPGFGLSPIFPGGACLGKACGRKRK

[1] = test system: tropoelastin, mature elastin, collagen I, fibronectin, human serum albumin; format: binding; conditions: Eu-labelled probes, in vitro
[2] = 20MHz, 37°C; cited from earlier work
[3] = format: in vivo; conditions: biodistribution of ^64Cu-labeled probes
[4] = test system: vessel wall tropoelastin of ApoE^-/- mice; conditions: feed or water, 40 mg/kg, 2016 h
[5] = test system: vessel wall tropoelastin of ApoE^-/- mice; conditions: 2016 h
diseased vessel sections = test system: diseased vessel sections; parameters: species or system mouse; conditions: 200nM, 24h, 4°C
How it was run: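 Vessel sections incubated with rhodamine-labelled tropoelastin-binding peptide (200nM solution) for 24h at 4°C, then counterstained for nuclei with Hoechst (1:3000, 15 min, room temperature). Kept shielded from light throughout and mounted in Mowiol medium containing 2.5% DABCO. Read-out by fluorescent microscopy.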

[6] = tissue and species not stated; cited from earlier work

Molecule: CC(C)C[C@H](NC(=O)[C@@H]1CCCN1C(=O)[C@H](CO)NC(=O)[C@H](C)NC(=O)[C@H](CCC(=O)O)NC(=O)[C@H](CC(=O)O)NC(=O)[C@H](CCC(N)=O)NC(=O)[C@H](C)NC(=O)[C@H](CO)NC(=O)[C@@H]1CCCN1C(=O)[C@H](CO)NC(=O)CNC(=O)[C@@H](NC(=O)[C@@H](NC(=O)CN1CCN(CC(=O)O)CCN(CC(=O)O)CCN(CC(=O)O)CC1)C(C)C)C(C)C)C(=O)N[C@@H](CO)C(=O)O [(Eu-DOTA)-VVGS] ({DOTA}-VVGSPSAQDEASPLS-OH)
- binding to tropoelastin (tropoelastin): 64±7%
- selectivity towards tropoelastin compared with collagen I, fibronectin and HSA [1]: high selectivity

Molecule: O=C([O-])CN(CCN(CC(=O)[O-])CC(=O)O)CCN(CC(=O)[O-])CC(=O)O.[Gd+3] [Gd-DTPA]
- relaxivity r1 [2]: 4.02 mM⁻¹ s⁻¹

Molecule: CC(C)[C@H](NC(=O)[C@H](Cc1c[nH]cn1)NC(=O)[C@H](CC(=O)O)NC(=O)[C@@H]1CCCN1C(=O)[C@H](Cc1ccc(O)cc1)NC(=O)[C@@H](N)CCCCNC(=O)CN1CCN(CC(=O)O)CCN(CC(=O)O)CCN(CC(=O)O)CC1)C(=O)N[C@@H](CCC(N)=O)C(=O)N[C@@H](Cc1ccc(O)cc1)C(=O)N[C@H](C(=O)N[C@@H](Cc1c[nH]cn1)C(=O)N[C@@H](Cc1ccc(O)cc1)C(=O)O)[C@@H](C)O [K(Eu-DOTA)-YPDH] (H-K(DOTA)YPDHVQYTHY-OH)
- binding to tropoelastin (tropoelastin): 84± 4%
- selectivity towards tropoelastin compared with collagen I, fibronectin and HSA [1]: high selectivity

Molecule: CC(C)[C@H](NC(=O)[C@H](Cc1c[nH]cn1)NC(=O)[C@H](CC(=O)O)NC(=O)[C@@H]1CCCN1C(=O)[C@H](Cc1ccc(O)cc1)NC(=O)[C@@H](N)CCCCNC(=O)CN1CCN(CC(=O)O)CCN(CC(=O)O)CCN(CC(=O)O)CC1)C(=O)N[C@@H](CCC(N)=O)C(=O)N[C@@H](Cc1ccc(O)cc1)C(=O)N[C@H](C(=O)N[C@@H](Cc1c[nH]cn1)C(=O)N[C@@H](Cc1ccc(O)cc1)C(=O)O)[C@@H](C)O [K(^64Cu-DOTA)-YPDH, metal not drawn] (H-K(DOTA)YPDHVQYTHY-OH)
- liver uptake [3]: some liver uptake

Molecule: CC[C@H](C)C(=O)O[C@H]1C[C@H](O)C=C2C=C[C@H](C)[C@H](CC[C@@H](O)C[C@@H](O)CC(=O)O)[C@H]21 [statin, pravastatin]
- % tropoelastin (immunopositive area/vessel wall area) [4]: 11.41±0.35%
- vessel wall tropoelastin concentration (western blotting) [5]: 1.17±0.09 mg/gr tissue

Molecule: VVGSPSAQDEASPLS
- fluorescent signal in tropoelastin-rich areas of diseased vessels (diseased vessel sections): fluorescent signal

Molecule: {DOTA}-VVGSPSAQDEASPLS [(^64Cu –DOTA)-VVGS]
- uptake [6]: 7.2 %ID/g
